From ChEMBL document CHEMBL1129299, “Synthesis and antitumor evaluation of a highly potent cytotoxic DNA cross-linking polyamine analogue, 1,12-diaziridinyl-4,9-diazadodecane” (1996)

Columns and labels:
[1] = tested on: Mus musculus; test: In vivo antitumor studies were carried out on mice bearing L1210 murine leukemia cells, by administering intraperitoneally the compound dose of 10 mg/kg on days 1,5 and 9.; details: route intraperitoneal
[2] = tested on: Mus musculus; test: Percent increase in life span was calculated by administering intraperitoneally the compound dose of 10 mg/kg on days 1,5 and 9.; details: ip
[3] = tested on: Mus musculus; test: Net log cell kill is an estimate of the number of cells that are killed by the compound was calculated at dose of 10 mg/kg on days 1,5,9; format: functional
[4] = tested on: Mus musculus; test: In vivo antitumor studies were carried out on mice bearing L1210 murine leukemia cells, by administering intravenously the compound dose of 2.7 mg/kg on days 1,8; format: functional; details: route intravenous
Outline: (§1)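 Female CD2F1 mice (12-week-old, five per group) given 1 × 10^5 L1210 ascites cells ip on day 0; cells were first passaged ip in DBA/2 mice. From day 1, freshly made drug in 25 mM sodium phosphate pH 7.4 was given iv by tail vein at 0.01 mL/g. Mean survival days were compared with untreated mice by ANOVA and Newman-Keuls.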

[5] = tested on: Mus musculus; test: In vivo antitumor studies were carried out on mice bearing L1210 murine leukemia cells, by administering intravenously the compound dose of 1.8 mg/kg on days 1,8; format: functional; details: route intravenous
Outline: as §1

[6] = tested on: Mus musculus; test: Percent increase in life span was calculated by administering intravenously the compound dose of 1.8 mg/kg on days 1; format: functional; details: route intravenous
Outline: (§2)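 CD2F1 female mice bore ip L1210 (1 × 10^5 cells/mouse, day 0). Tail-vein iv dosing in 25 mM phosphate buffer pH 7.4 began on day 1. Percent increase in life span was calculated as (T − C)/C × 100, with T and C the median days of death for the treated and untreated groups.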

[7] = tested on: Mus musculus; test: In vivo antitumor studies were carried out on mice bearing L1210 murine leukemia cells, by administering intravenously the compound dose of 4.0 mg/kg on days 1,5 and 9.; format: functional; details: route intravenous
Outline: as §1

[8] = tested on: Mus musculus; test: In vivo antitumor studies were carried out on mice bearing L1210 murine leukemia cells, by administering intravenously the compound dose of 6.0 mg/kg on days 1; format: functional; details: route intravenous
Outline: as §1

[9] = tested on: Mus musculus; test: In vivo antitumor studies were carried out on mice bearing L1210 murine leukemia cells, by administering intravenously the compound dose of 2.7 mg/kg on days 1,5 and 9.; format: functional; details: route intravenous
Outline: as §1

[10] = tested on: Mus musculus; test: Net log cell kill is an estimate of the number of cells that are killed by the compound was calculated at dose of 2.7 mg/kg on days 1,2; format: functional
Outline: (§3)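 Net log cell kill in female CD2F1 mice given ip L1210 (1 × 10^5 cells, day 0) and iv tail-vein drug from day 1. It was calculated from treated-minus-control median day of death, less treatment duration, relative to tumor doubling time. Doubling time came from median days of death in titration groups of 10 mice implanted with 1 × 10^4 to 1 × 10^6 cells.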

[11] = tested on: Mus musculus; test: Percent increase in life span was calculated by administering intravenously the compound dose of 2.7 mg/kg on days 1,8; format: functional; details: route intravenous
Outline: as §2

[12] = tested on: Mus musculus; test: Net log cell kill is an estimate of the number of cells that are killed by the compound was calculated at dose of 2.7 mg/kg on days 1; format: functional
Outline: as §3

[13] = tested on: Mus musculus; test: Net log cell kill is an estimate of the number of cells that are killed by the compound was calculated at dose of 1.8 mg/kg on days 1; format: functional
Outline: as §3

[14] = tested on: Mus musculus; test: Percent increase in life span was calculated by administering intravenously the compound dose of 1.8 mg/kg on days 1,2; format: functional; details: route intravenous
Outline: as §2

[15] = tested on: Mus musculus; test: In vivo antitumor studies were carried out on mice bearing L1210 murine leukemia cells, by administering intravenously the compound dose of 2.7 mg/kg on days 1,2; format: functional; details: route intravenous
Outline: as §1

[16] = tested on: Mus musculus; test: Percent increase in life span was calculated by administering intravenously the compound dose of 2.7 mg/kg on days 1; format: functional; details: route intravenous
Outline: as §2

[17] = tested on: Mus musculus; test: Percent increase in life span was calculated by administering intravenously the compound dose of 2.7 mg/kg on days 1,2; format: functional; details: route intravenous
Outline: as §2

[18] = tested on: Mus musculus; test: In vivo antitumor studies were carried out on mice bearing L1210 murine leukemia cells, by administering intravenously the compound dose of 1.8 mg/kg on days 1; format: functional; details: route intravenous
Outline: as §1

[19] = tested on: Mus musculus; test: Percent increase in life span was calculated by administering intravenously the compound dose of 4.0 mg/kg on days 1; format: functional; details: route intravenous
Outline: as §2

[20] = tested on: Mus musculus; test: Percent increase in life span was calculated by administering intravenously the compound dose of 4.0 mg/kg on days 1,5 and 9.; format: functional; details: route intravenous
Outline: as §2

[21] = tested on: Mus musculus; test: Percent increase in life span was calculated by administering intravenously the compound dose of 2.7 mg/kg on days 1,5 and 9.; format: functional; details: route intravenous
Outline: as §2

[22] = tested on: Mus musculus; test: In vivo antitumor studies were carried out on mice bearing L1210 murine leukemia cells, by administering intravenously the compound dose of 2.7 mg/kg on days 1; format: functional; details: route intravenous
Outline: as §1

[23] = tested on: Mus musculus; test: Percent increase in life span was calculated by administering intravenously the compound dose of 1.8 mg/kg on days 1,8; format: functional; details: route intravenous
Outline: as §2

[24] = tested on: Mus musculus; test: Net log cell kill is an estimate of the number of cells that are killed by the compound was calculated at dose of 4.0 mg/kg on days 1,8; format: functional
Outline: as §3

[25] = tested on: Mus musculus; test: Net log cell kill is an estimate of the number of cells that are killed by the compound was calculated at dose of 1.8 mg/kg on days 1,5,9; format: functional
Outline: as §3

[26] = tested on: Mus musculus; test: In vivo antitumor studies were carried out on mice bearing L1210 murine leukemia cells, by administering intravenously the compound dose of 1.8 mg/kg on days 1,2; format: functional; details: route intravenous
Outline: as §1

[27] = tested on: Mus musculus; test: Net log cell kill is an estimate of the number of cells that are killed by the compound was calculated at dose of 2.7 mg/kg on days 1,8; format: functional
Outline: as §3

[28] = tested on: Mus musculus; test: Net log cell kill is an estimate of the number of cells that are killed by the compound was calculated at dose of 2.7 mg/kg on days 1,5,9; format: functional
Outline: as §3

[29] = tested on: Mus musculus; test: In vivo antitumor studies were carried out on mice bearing L1210 murine leukemia cells, by administering intravenously the compound dose of 4.0 mg/kg on days 1,2; format: functional; details: route intravenous
Outline: as §1

[30] = tested on: Mus musculus; test: Percent increase in life span was calculated by administering intravenously the compound dose of 4.0 mg/kg on days 1,8; format: functional; details: route intravenous
Outline: as §2

[31] = tested on: Mus musculus; test: Net log cell kill is an estimate of the number of cells that are killed by the compound was calculated at dose of 1.8 mg/kg on days 1,2; format: functional
Outline: as §3

[32] = tested on: Mus musculus; test: In vivo antitumor studies were carried out on mice bearing L1210 murine leukemia cells, by administering intravenously the compound dose of 4.0 mg/kg on days 1; format: functional; details: route intravenous
Outline: as §1

[33] = tested on: Mus musculus; test: Percent increase in life span was calculated by administering intravenously the compound dose of 1.8 mg/kg on days 1,5 and 9.; format: functional; details: route intravenous
Outline: as §2

[34] = tested on: Mus musculus; test: Net log cell kill is an estimate of the number of cells that are killed by the compound was calculated at dose of 4.0 mg/kg on days 1; format: functional
Outline: as §3

[35] = tested on: Mus musculus; test: In vivo antitumor studies were carried out on mice bearing L1210 murine leukemia cells, by administering intravenously the compound dose of 4.0 mg/kg on days 1,8; format: functional; details: route intravenous
Outline: as §1

[36] = tested on: Mus musculus; test: In vivo antitumor studies were carried out on mice bearing L1210 murine leukemia cells, by administering intravenously the compound dose of 1.8 mg/kg on days 1,5 and 9.; format: functional; details: route intravenous
Outline: as §1

Question: What does the source list for `S=P(N1CC1)(N1CC1)N1CC1` [THIOTEPA]?
Answer: Mean survival [1]: 15.3 days; ILS at 10 mg/kg [2]: 114%; NLCK [3]: 1

Question: Which results are given for `C(CCNCCCN1CC1)CNCCCN1CC1`?
Answer: Mean survival [4]: 15.2 days; Mean survival [5]: 12.6 days; ILS at 1.8 mg/kg [6]: 57%; Mean survival [7]: 11 days; Mean survival [8]: 6.8 days; Mean survival [9]: 18.8 days; NLCK [10]: 6; ILS at 2.7 mg/kg [11]: 129%; NLCK [12]: 3; NLCK [13]: 4; ILS at 1.8 mg/kg [14]: 100%; Mean survival [15]: 13.2 days; ILS at 2.7 mg/kg [16]: 42%; ILS at 2.7 mg/kg [17]: 100%; Mean survival [18]: 10.8 days; ILS at 4 mg/kg [19]: 57%; ILS at 4 mg/kg [20]: 14%; ILS at 2.7 mg/kg [21]: 171%; Mean survival [22]: 10.4 days; ILS at 1.8 mg/kg [23]: 86%; NLCK [24]: 4; NLCK [25]: 2; Mean survival [26]: 14.8 days; NLCK [27]: 2; NLCK [28]: 4; Mean survival [29]: 5.4 days; ILS at 4 mg/kg [30]: 157%; NLCK [31]: 6; Life span [32]: 11 days; ILS at 1.8 mg/kg [33]: 143%; NLCK [34]: 4; Mean survival [35]: 17.2 days; Mean survival [36]: 17.4 days
